Active and inactive are the calls of the source. The rule behind the calls is not given here.
Legend:
[1] = Cytotoxicity against human NTUB1 cells after 72 hrs by MTT assay; format: functional, cell-based; conditions: NTUB1, 72 h
In short: (§1)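 Cells seeded 1800/well in 96-well plates, preincubated overnight at 37 °C, then exposed to graded concentrations for 72 h at 37 °C (NTUB1, PC3 in RPMI 1640; SV-HUC1 in F12; 10% FBS, 5% CO2). MTT (2 mg/mL) added 3 h, formazan dissolved in DMSO, absorbance 540 nm; viability as percent of control; IC50 by median-effect analysis, mean ± SD.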

PC-3 = assay: Cytotoxicity against human PC3 cells after 72 hrs by MTT assay; format: functional, cell-based; in short: as §1
[2] = Cytotoxicity against immortalized human SV-HUC1 cells after 72 hrs by MTT assay; format: cell-based; conditions: sv-huc1, 72 h; in short: as §1
[3] = Induction of apoptosis in human NTUB1 cells assessed as decrease in JC-1 aggregation at 10 uM after 24 hrs by flow cytometric analysis; format: functional; set-up: scale not given: the % may be the effect or the level left
In short: (§2)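 NTUB1 bladder carcinoma cells (3 × 10^5) in RPMI 1640 with 10% FBS at 37 °C, 5% CO2, exposed to test agent (10, 25 or 50 µM) with 10 µM CCCP as positive control. Stained 30 min with 1 µM JC-1 in medium, washed, trypsinised, resuspended in PBS/2% BSA. Flow cytometry read green monomer and red aggregate fluorescence; the aggregate/monomer ratio represents membrane potential.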

[4] = Induction of apoptosis in human NTUB1 cells assessed as increase in JC-1 probe monomers at 10 uM after 24 hrs by flow cytometric analysis; format: functional; in short: as §2
[5] = Cell cycle arrest in human NTUB1 cells assessed as accumulation at G1 phase at 1 mM after 24 hrs by propidium iodide staining based flow cytometric analysis (reference value: 50.64%); format: functional
In short: (§3)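 8×10^5 NTUB1 cells plated, treated 24 h (alongside 10 µM cisplatin, 1 mM NAC, 50 µM H2O2 controls); harvested by trypsinization, fixed overnight in ice-cold MeOH at −20 °C, stained with 50 µg/mL propidium iodide plus 50 µg/mL RNase A in PBS 30 min at room temperature; cell-cycle phase fractions and sub-G1 (apoptotic) DNA content by FACScan flow cytometry; three independent experiments.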

[6] = Cell cycle arrest in human NTUB1 cells assessed as accumulation at subG1 phase at 1mM after 24 hrs by propidium iodide staining based flow cytometric analysis (reference value: 6.68%); format: functional; in short: as §3
[7] = Cell cycle arrest in human NTUB1 cells assessed as accumulation at S phase at 1 mM after 24 hrs by propidium iodide staining based flow cytometric analysis (reference value: 20.37%); format: functional; in short: as §3
[8] = Decrease in ROS generation in human NTUB1 cells at 1 mM after 24 hrs by H2DCFDA staining based flow cytometeric analysis relative to control; format: functional; set-up: scale not given: the % may be the effect or the level left
In short: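 NTUB1 cells (3×10^5 per 6 cm dish) treated 24 h (20 µM cisplatin and 1 mM NAC controls; medium-only control); 10 µM H2DCFDA added 30 min before harvest; trypsinized, PBS-washed, DCF green fluorescence (525 nm band pass, region M1) measured immediately by flow cytometry; percent change vs control; mean ± SD, n = 3.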

[9] = Cell cycle arrest in human NTUB1 cells assessed as accumulation at G2/M phase at 1 mM after 24 hrs by propidium iodide staining based flow cytometric analysis (reference value: 20.37%); format: functional; in short: as §3
[10] = Cytotoxicity against human NTUB1 cells assessed as cell viability at 3 uM after 72 hrs by MTT assay relative to control; format: functional; conditions: NTUB1, 72 h, read-out: Activity; in short: as §1
[11] = Cytotoxicity against human NTUB1 cells assessed as cell viability at 30 uM after 72 hrs by MTT assay relative to control; format: functional; conditions: NTUB1, 72 h, read-out: Activity; in short: as §1
[12] = Cytotoxicity against human NTUB1 cells assessed as cytotoxic inhibition at 1 uM after 72 hrs by MTT assay relative to control; conditions: NTUB1, 72 h
[13] = Cytotoxicity against human NTUB1 cells assessed as cell viability at 50 uM after 72 hrs by MTT assay relative to control; format: functional; conditions: NTUB1, 72 h, read-out: Activity; in short: as §1
[14] = Cytotoxicity against human NTUB1 cells assessed as cell viability at 10 uM after 72 hrs by MTT assay relative to control; format: functional; conditions: NTUB1, 72 h, read-out: Activity; in short: as §1
[15] = Cytotoxicity against human NTUB1 cells assessed as cell viability at 5 uM after 72 hrs by MTT assay relative to control; format: functional; conditions: NTUB1, 72 h, read-out: Activity; in short: as §1

| SMILES | IC50 [1] [µM] | further results |
| --- | --- | --- |
| C=C(C)[C@@H]1CC[C@]2(C)[C@H](C(=O)C=C3[C@@H]4C[C@@](C)(C(=O)OCc5ccccc5)CC[C@]4(C)CC[C@]32C)[C@@]1(C)CCC(=O)OC(C)C | 18.2 |  |
| C=C(C)[C@@H]1CC[C@]2(C)[C@H](C(=O)C=C3[C@@H]4C[C@@](C)(C(=O)NC(C)C)CC[C@]4(C)CC[C@]32C)[C@@]1(C)CCC(=O)NCC | 12.8 | Activity (PC-3): Active; Activity [2]: Non-toxic |
| C=C(C)[C@@H]1CC[C@]2(C)[C@H](C(=O)C=C3[C@@H]4C[C@@](C)(C(=O)NC(C)C)CC[C@]4(C)CC[C@]32C)[C@@]1(C)CCC(=O)OCC | 19.4 | Activity (PC-3): Active; Activity [2]: Non-toxic |
| C=C(C)[C@@H]1CC[C@]2(C)[C@H](C(=O)C=C3[C@@H]4C[C@@](C)(C(=O)OCc5ccccc5)CC[C@]4(C)CC[C@]32C)[C@@]1(C)CCC(=O)NC(C)C | 30.1 |  |
| C=C(C)[C@@H]1CC[C@]2(C)[C@H](C(=O)C=C3[C@@H]4C[C@@](C)(C(=O)OC)CC[C@]4(C)CC[C@]32C)[C@@]1(C)CCC(=O)NC(C)C | 31.4 |  |
| C=C(C)[C@@H]1CC[C@]2(C)[C@H](C(=O)C=C3[C@@H]4C[C@@](C)(C(=O)OCc5ccccc5)CC[C@]4(C)CC[C@]32C)[C@@]1(C)CCC(=O)OCC | 27.8 |  |
| C=C(C)[C@@H]1CC[C@]2(C)[C@H](C(=O)C=C3[C@@H]4C[C@@](C)(C(=O)OC)CC[C@]4(C)CC[C@]32C)[C@@]1(C)CCC(=O)OC(C)C | 25.3 |  |
| COC(=O)[C@@]1(C)CC[C@]2(C)CC[C@]3(C)C(=CC(=O)[C@@H]4[C@@]5(C)CCC(=O)C(C)(C)[C@@H]5CC[C@]43C)[C@@H]2C1 | 56.5 |  |
| CC1(C)OC(=O)CC[C@]2(C)[C@H]3C(=O)C=C4[C@@H]5C[C@@](C)(C(=O)O)CC[C@]5(C)CC[C@@]4(C)[C@]3(C)CC[C@@H]12 | 73.5 |  |
| N#CC(C#N)=NNc1cccc(Cl)c1 [CARBONYL CYANIDE M-CHLOROPHENYLHYDRAZONE] |  | Activity [3]: 48.42%; Activity [4]: 52.06% |
| C=C(C)[C@@H]1CC[C@]2(C)[C@H](C(=O)C=C3[C@@H]4C[C@@](C)(C(=O)NC(C)C)CC[C@]4(C)CC[C@]32C)[C@@]1(C)CCC(=O)OC(C)C | 29.2 |  |
| CC(=O)N[C@@H](CS)C(=O)O [ACETYLCYSTEINE] |  | Activity [5]: 44.4%; Activity [6]: 2.66%; Activity [7]: 29.2%; Activity [8]: 26.1%; Activity [9]: 20.2% |
| C=C(C)[C@@H]1CC[C@]2(C)[C@H](C(=O)C=C3[C@@H]4C[C@@](C)(C(=O)NC(C)C)CC[C@]4(C)CC[C@]32C)[C@@]1(C)CCC(=O)NCCC | > 50 |  |
| C=C(C)[C@@H]1CC[C@]2(C)[C@H](C(=O)C=C3[C@@H]4C[C@@](C)(C(=O)OCc5ccccc5)CC[C@]4(C)CC[C@]32C)[C@@]1(C)CCC(=O)NCC | 42.7 |  |
| CC1(C)[C@@H](O)CC[C@]2(C)[C@H]3C(=O)C=C4[C@@H]5C[C@@](C)(C(=O)O)CC[C@]5(C)CC[C@@]4(C)[C@]3(C)CC[C@@H]12 [ENOXOLONE] | 27.3 |  |
| C=C(C)[C@@H]1CC[C@]2(C)[C@H](C(=O)C=C3[C@@H]4C[C@@](C)(C(=O)OCc5ccccc5)CC[C@]4(C)CC[C@]32C)[C@@]1(C)CCC(=O)O | 2.34 |  |
| CC1(C)OC(=O)CC[C@]2(C)[C@H]3C(=O)C=C4[C@@H]5C[C@@](C)(C(=O)OCc6ccccc6)CC[C@]5(C)CC[C@@]4(C)[C@]3(C)CC[C@@H]12 | 57.6 |  |
| CC1(C)C(=O)CC[C@]2(C)[C@H]3C(=O)C=C4[C@@H]5C[C@@](C)(C(=O)O)CC[C@]5(C)CC[C@@]4(C)[C@]3(C)CC[C@@H]12 | 18.6 |  |
| CC(C)NC(=O)[C@@]1(C)CC[C@]2(C)CC[C@]3(C)C(=CC(=O)[C@@H]4[C@@]5(C)CCC(=O)OC(C)(C)[C@@H]5CC[C@]43C)[C@@H]2C1 | 25.7 |  |
| C=C(C)[C@@H]1CC[C@]2(C)[C@H](C(=O)C=C3[C@@H]4C[C@@](C)(C(=O)NC(C)C)CC[C@]4(C)CC[C@]32C)[C@@]1(C)CCC(=O)O | 17.5 |  |
| C=C(C)[C@@H]1CC[C@]2(C)[C@H](C(=O)C=C3[C@@H]4C[C@@](C)(C(=O)OC)CC[C@]4(C)CC[C@]32C)[C@@]1(C)CCC(=O)O | 20.7 |  |
| C=C(C)[C@@H]1CC[C@]2(C)[C@H](C(=O)C=C3[C@@H]4C[C@@](C)(C(=O)OCc5ccccc5)CC[C@]4(C)CC[C@]32C)[C@@]1(C)CCC(=O)OC | 9.41 | viability at 3 µM [10]: 22%; viability at 30 µM [11]: 66%; cytotoxic inhibition at 1 µM [12]: 32%; viability at 50 µM [13]: 68%; viability at 10 µM [14]: 50%; viability at 5 µM [15]: 20% |
| C=C(C)[C@@H]1CC[C@]2(C)[C@H](C(=O)C=C3[C@@H]4C[C@@](C)(C(=O)Nc5ccccc5)CC[C@]4(C)CC[C@]32C)[C@@]1(C)CCC(=O)O | 3.31 |  |
| COC(=O)[C@@]1(C)CC[C@]2(C)CC[C@]3(C)C(=CC(=O)[C@@H]4[C@@]5(C)CCC(=O)OC(C)(C)[C@@H]5CC[C@]43C)[C@@H]2C1 | 24.3 |  |
| C=C(C)[C@@H]1CC[C@]2(C)[C@H](C(=O)C=C3[C@@H]4C[C@@](C)(C(=O)OCc5ccccc5)CC[C@]4(C)CC[C@]32C)[C@@]1(C)CCC(=O)NCCC | 49.4 |  |
| CC1(C)C(=O)CC[C@]2(C)[C@H]3C(=O)C=C4[C@@H]5C[C@@](C)(C(=O)OCc6ccccc6)CC[C@]5(C)CC[C@@]4(C)[C@]3(C)CC[C@@H]12 | 20.2 |  |
| CC1(C)OC(=O)CC[C@]2(C)[C@H]3C(=O)C=C4[C@@H]5C[C@@](C)(C(=O)Nc6ccccc6)CC[C@]5(C)CC[C@@]4(C)[C@]3(C)CC[C@@H]12 | 16 |  |
| C=C(C)[C@@H]1CC[C@]2(C)[C@H](C(=O)C=C3[C@@H]4C[C@@](C)(C(=O)NC(C)C)CC[C@]4(C)CC[C@]32C)[C@@]1(C)CCC(=O)OC | 13.1 | viability at 3 µM [10]: 25%; viability at 30 µM [11]: 67%; cytotoxic inhibition at 1 µM [12]: 40%; viability at 50 µM [13]: 71%; viability at 10 µM [14]: 27%; viability at 5 µM [15]: 24% |

Reference: ChEMBL document CHEMBL1806419, “18β-Glycyrrhetinic acid derivatives induced mitochondrial-mediated apoptosis through reactive oxygen species-mediated p53 activation in NTUB1 cells” (Bioorg Med Chem, 2011)
